# Measured values from ChEMBL document CHEMBL2375308, “Synthesis and selected immunological properties of substituted quino[3,2-b]benzo[1,4]thiazines” (Eur J Med Chem, 2013).
# The source made the active and inactive calls. No cut-off for these calls is given here.
# Tests used:
# [1] = system: SW948; assay: Growth inhibition of human SW948 cells at 5 ug/mL after 3 days by MTT assay relative to control; assay type: functional; conditions: SW948, 72 h, read-out: GI
# Method in brief: (§1)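 Lines resuspended in culture medium: L-1210 at 1.5 × 10⁴ cells/well, SW-948 and A-431 at 2.5 × 10⁴ cells/well. Preparations added over […], cisplatin reference at the same concentrations. 3-day incubation, proliferation by MTT; mean OD of quadruplicate wells ±SE, expressed as percentage inhibition.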
# [2] = system: L1210; assay: Growth inhibition of mouse L1210 cells at 10 ug/mL after 3 days by MTT assay relative to control; assay type: functional; conditions: L1210, 72 h, read-out: GI; method in brief: as §1
# [3] = system: SW948; assay: Growth inhibition of human SW948 cells at 10 ug/mL after 3 days by MTT assay relative to control; assay type: functional; conditions: SW948, 72 h, read-out: GI; method in brief: as §1
# [4] = system: A-431; assay: Growth inhibition of human A431 cells at 10 ug/mL after 3 days by MTT assay relative to control; assay type: functional; conditions: A-431, 72 h, read-out: GI; method in brief: as §1
# [5] = system: SW948; assay: Growth inhibition of human SW948 cells at 10 to 50 ug/mL after 3 days by MTT assay; assay type: functional, cell-based; method in brief: as §1
# [6] = system: A-431; assay: Growth inhibition of human A431 cells at 10 to 50 ug/mL after 3 days by MTT assay; assay type: functional, cell-based; method in brief: as §1
# [7] = system: L1210; assay: Growth inhibition of mouse L1210 cells at 10 to 50 ug/mL after 3 days by MTT assay; assay type: functional, cell-based; method in brief: as §1
# [8] = system: PBMC; assay: Inhibition of LPS-induced TNFalpha production in human PBMC at 25 ug/mL after overnight incubation relative to DMSO-treated control; assay type: functional
# Method in brief: (§2)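 Single-donor venous blood diluted 10× in RPMI-1640, 1 mL aliquots, stimulated with LPS (E. coli O111:B4). Compounds added at […]; corresponding DMSO dilutions as controls. Overnight incubation, supernatants frozen at −20 °C, TNF-α measured by biological assay; percentage inhibition versus DMSO control.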
# [9] = system: PBMC; assay: Inhibition of LPS-induced TNFalpha production in human PBMC at 5 ug/mL after overnight incubation relative to DMSO-treated control; assay type: functional; method in brief: as §2
# [10] = system: PBMC; assay: Antiproliferative activity against PHA-stimulated human PBMC at 50 ug/mL after 4 days by MTT assay relative to DMSO-treated control; assay type: functional
# Method in brief: (§3)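 PBMC from one donor's heparinized blood, Ficoll gradient isolated, in RPMI-1640 with 10% FCS; 2 × 10⁵ cells/well. PHA added at […]; compounds from DMSO stock (10 mg/mL) diluted in medium; matching DMSO dilutions as control. Four-day culture, proliferation read by MTT colorimetry; percentage inhibition versus control.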
# [11] = system: PBMC; assay: Antiproliferative activity against PHA-stimulated human PBMC at 10 ug/mL after 4 days by MTT assay relative to DMSO-treated control; assay type: functional; method in brief: as §3
# [12] = system: PBMC; assay: Cytotoxicity against human PBMC cells at 10 ug/mL after 24 hrs by MTT assay relative to DMSO-treated control; assay type: cell-based
# Method in brief: (§4)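 Ficoll-isolated PBMC ([…]) in supplemented RPMI-1640, 2 × 10⁵/well, cultured 24 h with the preparations at the indicated concentrations; compounds dissolved in DMSO (10 mg/mL stock) and diluted in medium.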
# [13] = system: PBMC; assay: Cytotoxicity against human PBMC cells at 50 ug/mL after 24 hrs by MTT assay relative to DMSO-treated control; assay type: cell-based; method in brief: as §4
SMILES,inhibition of growth at 5 µg/mL [1] [%],inhibition of growth at 10 µg/mL [2] [%],inhibition of growth at 10 µg/mL [3] [%],inhibition of growth at 10 µg/mL [4] [%],growth inhibition (GI) [5],growth inhibition (GI) [6],growth inhibition (GI) [7],inhibition at 25 µg/mL [8] [%],inhibition at 5 µg/mL [9] [%],Activity [10] [%],Activity [11] [%],Activity [12],Activity [13]
O=C(NCCCl)NCCCN1c2ccc(Cl)cc2Sc2cc3ccccc3nc21,96,91.8,91.8,91.8,Active,Active,Active,72.1,9.2,100,98.6,15.9%,89.5%
CC(=O)NCCCCN1c2ccc(Cl)cc2Sc2cc3ccccc3nc21,,91.8,91.8,91.8,Active,Active,Active,53.4,13.2,92.6,71.2,Non-toxic,Non-toxic
CSc1ccc2c(c1)Sc1cc3ccccc3nc1N2CCCCNC(=O)NCCCl,96,91.8,91.8,91.8,Active,Active,Active,47.5,73.3,92.7,94.8,4.2%,95.1%
Clc1ccc2c(c1)Sc1cc3ccccc3nc1N2,,,,,,,,9.6,2,5.7,-0.3,Non-toxic,Non-toxic
CSc1ccc2c(c1)Sc1cc3ccccc3nc1N2,,,,,,,,19.2,22.5,2.9,0,Non-toxic,Non-toxic
CCOC(=O)NCCCN1c2ccccc2Sc2cc3ccccc3nc21,,,,,,,,14.1,7.7,88.4,69.7,Non-toxic,Non-toxic
CSc1ccc2c(c1)Sc1cc3ccccc3nc1N2CCCCNC(C)=O,,,,,,,,60.4,46.8,42,54.7,Non-toxic,7.9%
CS(=O)(=O)NCCCN1c2ccc(Cl)cc2Sc2cc3ccccc3nc21,,,,,,,,30.5,1.2,74.4,73.4,Non-toxic,Non-toxic
CC(=O)NCCCCN1c2ccccc2Sc2cc3ccccc3nc21,,,,,,,,20.2,0,94.3,72.7,Non-toxic,Non-toxic
